Assay results taken from ChEMBL document CHEMBL1135047, “Discovery of 5-hydroxyalkyl-4-phenylpyridines as a new class of glucagon receptor antagonists” (Bioorg Med Chem Lett, 2002).

Experiments:
Glucagon receptor [1] = target: T1, Glucagon receptor (Homo sapiens, UniProt P47871); assay: Inhibitory concentration against binding to the human glucagon receptor (hGR)
Glucagon receptor [2] = target: T1, Glucagon receptor; assay: Inhibitory concentration against cAMP production in hGR-CHO cells; type: functional, cell-based
Method in brief: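 hGR-CHO cells grown to confluency, preincubated 10 min at 37 °C in assay buffer, then 10 min with 100 µM isobutylmethylxanthine. Test compound at 10 nM to 10 µM final, then glucagon at 10 pM final; 15 min incubation. Stopped with 65% ethanol; extracted cAMP measured by SPA assay. DMSO 0.1% control.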

T1 sequence (P47871 whole entry): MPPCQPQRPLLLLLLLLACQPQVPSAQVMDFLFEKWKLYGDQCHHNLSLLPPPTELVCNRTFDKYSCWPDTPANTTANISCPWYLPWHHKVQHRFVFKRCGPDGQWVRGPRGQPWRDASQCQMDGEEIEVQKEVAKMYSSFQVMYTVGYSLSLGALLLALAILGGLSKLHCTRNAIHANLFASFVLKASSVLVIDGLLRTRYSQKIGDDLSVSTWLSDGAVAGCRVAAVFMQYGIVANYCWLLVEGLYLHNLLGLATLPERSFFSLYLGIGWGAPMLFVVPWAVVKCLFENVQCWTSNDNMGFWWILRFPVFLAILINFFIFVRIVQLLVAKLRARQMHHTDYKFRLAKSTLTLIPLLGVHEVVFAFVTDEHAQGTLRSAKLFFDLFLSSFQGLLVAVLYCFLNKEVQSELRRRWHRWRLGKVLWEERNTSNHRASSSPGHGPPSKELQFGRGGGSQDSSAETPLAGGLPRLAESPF

SMILES | IC50 (Glucagon receptor [1]) [nM] | IC50 (Glucagon receptor [2]) [nM]
COC(=O)c1c(C(C)C)nc(C(C)C)c(CO)c1-c1ccc(F)cc1 | 9500 | 
CC(C)=Cc1c(C(C)C)nc(C(C)C)c(CO)c1-c1ccc(F)cc1 | 7000 | 2000
CCCCCc1c(C)nc(C)c(CO)c1-c1ccccc1 | > 20000 | 
CCCCCc1c(C(C)C)nc(C(C)C)c([C@@H](C)O)c1-c1ccc(F)cc1 (single isomer, unassigned) | 150 | 
CCCCCc1c(CC)nc(CC)c(CO)c1-c1ccccc1 | 20000 | 
CCCCCc1c(C(C)C)nc(C(C)C)c(C(C)O)c1-c1ccc(F)cc1 (configuration not stated) | 300 | 
CCCCc1c(C(C)C)nc(C(C)C)c(C(C)O)c1-c1ccc(F)cc1 (configuration not stated) | 250 | 

The next lines start with the values.

IC50 (Glucagon receptor [1]) [nM] | IC50 (Glucagon receptor [2]) [nM] | SMILES
> 20000 |  | CCc1c(C)nc(C)c(CO)c1-c1ccccc1
700 |  | CCCCCc1c(C(C)C)nc(C(C)C)c(CO)c1-c1ccc(F)cc1
> 20000 |  | CCc1nc(CC)c(CO)c(-c2ccccc2)c1CC
> 20000 |  | CC(C)c1nc(C(C)C)c(CO)c(-c2ccc(F)cc2)c1CO
1800 |  | CCc1c(C(C)C)nc(C(C)C)c(CO)c1-c1ccccc1
1400 |  | CCCCCc1c(C(C)C)nc(C(C)C)c(CO)c1-c1ccccc1
9000 |  | COCc1c(C(C)C)nc(C(C)C)c(CO)c1-c1ccc(F)cc1
6000 |  | C=Cc1c(C(C)C)nc(C(C)C)c(CO)c1-c1ccc(F)cc1
350 |  | CCCCCCc1c(C(C)C)nc(C(C)C)c(CO)c1-c1ccc(F)cc1
